Pf Dd2 growth: blocks growth of Plasmodium falciparum Dd2 parasites; P. falciparum Dd2 growth, SYBR Green, 72 h; active compounds read low; activity change, % at 10 µM; actives 2.3% (n = 94,000); in the data active = activity change below about -80%
IDH1 mut inh: IDH1 R132H (human) inhibition; IDH1 R132H reductase, diaphorase/resazurin fluorescence, 60 min; inhibition, % at 10 µM; actives 0.18% (n = 70,000); AID 624101; in the data active = inhibition above about 34%;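 also: 0% = DMSO and 100% = no enzyme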
Target sequence (O75874 whole entry R132H): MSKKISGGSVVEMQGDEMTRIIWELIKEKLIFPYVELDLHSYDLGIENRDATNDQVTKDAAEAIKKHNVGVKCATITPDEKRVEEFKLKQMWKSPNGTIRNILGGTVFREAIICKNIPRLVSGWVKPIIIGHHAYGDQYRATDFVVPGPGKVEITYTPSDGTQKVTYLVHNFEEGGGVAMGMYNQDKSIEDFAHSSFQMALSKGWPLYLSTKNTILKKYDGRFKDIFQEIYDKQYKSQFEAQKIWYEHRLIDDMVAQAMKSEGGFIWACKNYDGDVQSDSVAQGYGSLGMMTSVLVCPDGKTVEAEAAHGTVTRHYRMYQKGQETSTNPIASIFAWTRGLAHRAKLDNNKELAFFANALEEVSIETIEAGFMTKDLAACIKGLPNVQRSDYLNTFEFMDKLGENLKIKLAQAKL
T cruzi growth: inhibitors of T. cruzi proliferation; inhibition, % at 8.34 µM; T. cruzi beta-gal in NIH3T3, GalScreen luminescence, 90 h; actives 5.9% (n = 77,000); AID 624255;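 active = mean inhibition above about 93%, with at least 55% of replicates each passing it, limit read from the data, passing the limit was not always enough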
GASC1 inh: blocks human GASC-1 (KDM4C) demethylase activity. Q9H3R0. GST-KDM4C 2-372, H3K9me3 peptide, LANCE TR-FRET. inhibition, % at 12.5 µM. actives 0.15% (n = 96,000);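 active = mean replicate inhibition above about 25%, with at least 55% of replicates also reaching it, limit read from the data, passing the limit was not always enough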
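Test system: N-terminal GST-fused human GASC-1 (KDM4C) fragment, residues 2-372; quantity: GASC-1 enzyme at 10 nM final in reaction; dosing: single dose; schedule: 30 min demethylation and 1 h detection at room temperature; signal: LANCE TR-FRET, excitation 340 nm, emissions 618 and 671 nm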
* marks the source's active call; other numbers are inactive results; . = not tested or not shown. Only some compounds are listed: those with a hit (about 5.8% of all), similar ones and a draw of the others.

SMILES	Pf Dd2 growth	IDH1 mut inh	T cruzi growth	GASC1 inh
C[C@H]1CN([C@@H](C)CO)S(=O)(=O)c2ccc(/C=C/c3ccccc3)cc2O[C@@H]1CN(C)C(=O)c1ccccc1	-73	0	125*	-5
C[C@@H]1CN([C@@H](C)CO)C(=O)Cc2cc(NS(=O)(=O)c3ccc(Cl)cc3)ccc2O[C@@H]1CN(C)Cc1ccc(C(=O)Nc2ccccc2N)cc1	-82*	0	.	3
Cc1noc(C)c1NC(=O)Nc1ccc2c(c1)C(=O)N([C@@H](C)CO)C[C@H](C)[C@@H](CN(C)S(=O)(=O)c1c(C)noc1C)OCCCC[C@H](C)O2	-13	0	30	0
C[C@H](CO)N1C[C@H](C)[C@@H](CN(C)S(=O)(=O)c2ccccc2)Oc2ccc(NC(=O)Cc3cn(C)c4ccccc34)cc2C1=O	-87*	-21	29	.
CNC[C@H]1OCCCC[C@H](C)Oc2ccc(NC(=O)NC(C)C)cc2C(=O)N([C@@H](C)CO)C[C@H]1C	27	6	44	1
Cc1ccc(S(=O)(=O)Nc2ccc3c(c2)C(=O)N([C@@H](C)CO)C[C@H](C)[C@H](CN(C)C(=O)Nc2ccccc2)OCCCC[C@@H](C)O3)cc1	-41	.	65	0
COc1ccc(C#Cc2ccc3c(c2)[C@@H]2[C@@H](CCN2C(=O)C2CCCC2)[C@H](CO)N3)cc1	-84*	.	.	3
C[C@@H]1CN([C@@H](C)CO)C(=O)c2cc(NC(=O)CCCCCC(=O)Nc3ccccc3N)ccc2O[C@@H](C)CCCCO[C@@H]1CN(C)C(=O)Nc1ccc(C(F)(F)F)cc1	-82*	.	72	0
C[C@@H]1CN([C@H](C)CO)C(=O)c2c(c3ccccc3n2C)-c2ccccc2CO[C@H]1CN(C)C(=O)[C@H](C)c1ccccc1	-84*	.	.	-1
CC(C)C#Cc1ccc([C@@H]2[C@H](CO)N3CCCCN(C(=O)c4ccc5c(c4)OCO5)C[C@@H]23)cc1	-83*	.	35	0
C[C@H]1CN([C@@H](C)CO)C(=O)Cc2cc(NS(=O)(=O)c3cn(C)cn3)ccc2O[C@@H]1CN(C)C	8	0	-24	-2
COc1ccc(NC(=O)Nc2ccc3c(c2)C(=O)N([C@@H](C)CO)C[C@H](C)[C@H](CN(C)S(=O)(=O)c2ccc(Cl)cc2)OCCCC[C@@H](C)O3)cc1	-87*	.	80	6
C[C@@H]1CCCCO[C@H](CN(C)Cc2ccc(C(F)(F)F)cc2)[C@H](C)CN([C@H](C)CO)C(=O)c2cc(NC(=O)CCCN(C)C)ccc2O1	-87*	.	80	4
COC(=O)C[C@H]1CC[C@@H]2[C@@H](COc3ccc(NC(=O)Nc4cc(C)cc(C)c4)cc3C(=O)N2C)O1	.	.	67	-2
Cc1ccc(S(=O)(=O)Nc2ccc3c(c2)C(=O)N([C@H](C)CO)C[C@H](C)[C@@H](CN(C)S(=O)(=O)c2ccc(Cl)cc2)OCCCC[C@H](C)O3)cc1	-53	5	89	-2
COc1ccc(NC(=O)CSc2ccccc2)cc1NC(=O)c1ccco1	.	0	.	.
O=C(C[C@H]1C=C[C@@H](NC(=O)c2cccnc2)[C@H](CO)O1)NCCN1CCCCC1	-60	0	-54	-2
C[C@@H]1CCCCO[C@@H](CN(C)C(=O)Nc2cccc3ccccc23)[C@H](C)CN([C@@H](C)CO)C(=O)c2cc(NC(=O)c3ccncc3)ccc2O1	-73	0	32	-1
C[C@@H](NC(=O)C[C@H]1C[C@H]2c3cc(NS(=O)(=O)c4ccc(F)cc4)ccc3O[C@H]2[C@@H](CO)O1)c1ccccc1	-53	0	51	-1
CCCN(C)C[C@H]1Oc2ncc(C#Cc3ccc(F)cc3)cc2C(=O)N([C@@H](C)CO)C[C@H]1C	-86*	-1	92	-2
O=C(c1cccc(F)c1)N1CC(=O)N2[C@H](CO)[C@H](c3ccc(-c4cccnc4)cc3)[C@H]2C1	-86*	.	.	-1
COc1cccc(C#Cc2ccc([C@H]3[C@@H](C#N)N(C(=O)C4CCCC4)[C@@H]3CO)cc2)c1	-83*	.	.	-1
O=C(Nc1ccccc1)N1CCCCN2[C@@H](CO)[C@H](c3ccc(C#Cc4cccnc4)cc3)[C@@H]2C1	-83*	.	5	-1
COc1ccc2c3c([nH]c2c1)[C@H](CO)N(Cc1cc(F)ccc1F)CC31CCN(C(=O)CN(C)C)CC1	-81*	.	.	1
C[C@@H]1CCCCO[C@H](CN(C)CC2CC2)[C@H](C)CN([C@@H](C)CO)C(=O)c2cc(NC(=O)Nc3ccc(C(F)(F)F)cc3)ccc2O1	-80*	.	69	-2
SMILES	Pf Dd2 growth	IDH1 mut inh	T cruzi growth	GASC1 inh
C[C@H]1CN([C@@H](C)CO)C(=O)c2cc(NC(=O)Cc3cn(C)c4ccccc34)ccc2O[C@H]1CN(C)S(=O)(=O)c1cccs1	-90*	0	62	-2
CC(C)NC(=O)N1[C@H](CO)[C@@H](c2ccc(-c3ccc(F)cc3)cc2)[C@@H]1C#N	-10	.	32	-1
Cc1ccc(S(=O)(=O)N(C)C[C@H]2Oc3c(NC(=O)CCCCCC(=O)Nc4ccccc4N)cccc3C(=O)N([C@@H](C)CO)C[C@H]2C)cc1	-91*	0	.	0
COc1ccc(CN(C)C[C@@H]2Oc3c(NC(=O)c4ccc(-c5nccs5)cc4)cccc3C(=O)N([C@@H](C)CO)C[C@H]2C)cc1	-90*	-3	8	.
O=C(N/N=C/c1cc(O)ccc1[N+](=O)[O-])c1ccccn1	.	0	.	.
CCCNC(=O)N(C)C[C@@H]1Oc2cc(-c3cccnc3)ccc2S(=O)(=O)N([C@H](C)CO)C[C@H]1C	30	2	10	0
CO[C@@H](CN(C)C(=O)Nc1ccc(Cl)cc1)[C@H](C)CN(Cc1ccccc1Cl)[C@H](C)CO	-35	0	85	0
Cc1nc(SCC(=O)c2ccccc2)c2sc3nc4c(cc3c2n1)COC(C)(C)C4	.	1	.	.
COc1cccc(C#Cc2ccc([C@@H]3[C@@H](C#N)N(C(=O)C4CCCC4)[C@@H]3CO)cc2)c1	-47	.	.	-2
COc1cccc(CN2[C@H](CO)[C@@H](c3ccccc3)C23CN(Cc2ccccc2OC)C3)c1	-90*	.	.	1
C[C@H](CO)N1C[C@H](C)[C@H](CN(C)Cc2cncnc2)Oc2ncc(-c3cccc(F)c3)cc2C1=O	-20	-1	38	3
COc1ccc(C#Cc2ccc([C@@H]3[C@H](CO)N4CCCCN(C(=O)Nc5ccccc5F)C[C@@H]34)cc2)cc1	-82*	.	39	-3
C[C@@H]1CN([C@@H](C)CO)C(=O)Cc2cc(NS(=O)(=O)c3ccccc3)ccc2O[C@@H]1CN(C)Cc1ccc(C(=O)Nc2ccccc2N)cc1	-88*	0	42	-2
CN(C)CC(=O)N[C@H]1CC[C@H](CCn2cc(CN(C)C)nn2)O[C@H]1CO	1	101*	60	92*
COc1ccc2c3c([nH]c2c1)[C@@H](CO)N(Cc1ccccc1F)CC31CN(C(=O)C2CCC2)C1	-92*	.	.	-2
